Shown are actives, neighbours in structure and some others; about 0.77% of the full set was active somewhere.
bIAP inhibitor = bovine intestinal alkaline phosphatase inhibitors, primary screen, selectivity assay for TNAP inhibitor project, biochemical, bovine IAP, CDP-star luminescence; alkaline phosphatase, intestinal [Bos taurus]; purified bovine IAP, 30 min; inhibition, % at 20 µM; 190,000 tested, under 10 active;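 active means over 50% inhibition of intestinal alkaline phosphatase at 20 µM in the single-dose screen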
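Assay system – bovine IAP enzyme · Quantity – bovine IAP at 1/65,000,000 final dilution · Detection – CDP-star luminescence signal · Times – 30 min reaction at room temperature · Also added – CDP-star substrate at 30 µM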
hIAP block = human IAP inhibitors, primary screen, biochemical, luminescence, uHTS. purified IAP, CDP-Star luminescence, 30 min. Intestinal-type alkaline phosphatase (Homo sapiens), P09923. hit rate 0.12% among 330,000. AID 2544, 2010. inhibition, % at 10 µM;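 active means inhibition reaching a set limit with compound at 10 µM in the primary screen, cut at about 35% in these data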
Target sequence (P09923 whole entry, looked up): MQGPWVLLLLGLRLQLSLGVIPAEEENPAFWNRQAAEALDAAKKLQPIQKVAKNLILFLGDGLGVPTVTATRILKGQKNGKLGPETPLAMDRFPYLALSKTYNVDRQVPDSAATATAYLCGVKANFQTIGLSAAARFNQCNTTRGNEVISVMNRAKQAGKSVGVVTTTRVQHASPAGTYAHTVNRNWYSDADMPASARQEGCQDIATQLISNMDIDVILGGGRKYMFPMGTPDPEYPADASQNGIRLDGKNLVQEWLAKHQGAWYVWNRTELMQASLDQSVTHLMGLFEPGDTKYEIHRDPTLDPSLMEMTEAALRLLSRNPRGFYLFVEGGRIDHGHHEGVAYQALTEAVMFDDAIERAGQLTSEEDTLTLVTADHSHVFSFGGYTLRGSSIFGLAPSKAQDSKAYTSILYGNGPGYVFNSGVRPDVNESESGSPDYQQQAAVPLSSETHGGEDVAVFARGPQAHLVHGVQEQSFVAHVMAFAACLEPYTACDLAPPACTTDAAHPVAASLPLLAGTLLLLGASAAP
mIAP act = activators of mouse IAP, primary screen, biochemical, luminescence, uHTS; muIAP, CDP-Star luminescence, 30 min; hits give high values; 1 = vehicle-only enzyme signal, 0 = enzyme-free wells; activation factor at 10 µM; AID 2805, 2010; hit rate 0.24% among 330,000; intestinal alkaline phosphatase [Mus musculus];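 active means activation factor of at least 2 at 20 µM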
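Assay system: mouse IAP enzyme; reagent: chemiluminescent substrate CDP-Star; dosing: test compounds delivered from DMSO solution; schedule: 30 min at room temperature; measured by: luminescence from enzymatic CDP-Star hydrolysis; controls: DMSO-only wells and no-enzyme negative control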
hIAP act = human IAP activators, primary screen, biochemical, luminescence, uHTS; Intestinal-type alkaline phosphatase (Homo sapiens), P09923; hit rate 0.16% among 330,000; activation factor at 10 µM; purified human IAP, CDP-Star luminescence, 30 min; hits give high values; 1 = vehicle-only enzyme, 0 = enzyme-free background;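 active means activation factor of the enzyme at least 2-fold when tested at 20 µM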
bIAP act = bovine intestinal alkaline phosphatase activators, primary screen, biochemical, bovine IAP, CDP-star luminescence | alkaline phosphatase, intestinal [Bos taurus] | purified bovine IAP, 30 min; hits give high values; fold of DMSO-control signal, blank-subtracted | activation factor at 20 µM | hit rate 0.17% among 200,000;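 active means activation factor of 2 or more at 20 µM, a signal rise over negative controls twice the positive control's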
mIAP block = inhibitors of mouse IAP, primary screen, biochemical, luminescence, uHTS; intestinal alkaline phosphatase [Mus musculus]; purified mouse IAP, CDP-Star luminescence, 30 min; inhibition, % at 10 µM; hit rate 0.2% among 330,000;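 active means inhibition of at least 40% at 10 µM in the primary screen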
Each line names hits and unclear results; the compound was inactive in the other large screens.

CCN(CC)CCCn1c2c(c(SCC(=O)Nc3nccs3)nc1=O)CCC2	none (no result: bIAP inhibitor, bIAP act)
CC(C)(C)c1ccc(OCC(=O)Nc2ccc(-c3nc4cccnc4o3)cc2)cc1	bIAP act 2
O=C(Nc1ccccc1-c1ccccc1)NC1CC2CCCC(C1)N2CCc1ccccc1 (configuration not stated)	mIAP act 2.31
C[C@@H]1CN([C@@H](C)CO)C(=O)Cc2cc(NC(=O)Nc3cccc4ccccc34)ccc2O[C@@H]1CN(C)Cc1ccc(C(F)(F)F)cc1	mIAP act 2.14 (no result: bIAP inhibitor, bIAP act)
COc1ccccc1CC(NC(C)=O)C(=O)NC1CCN(S(=O)(=O)c2ccccc2)CC1 (configuration not stated)	none (no result: bIAP inhibitor, bIAP act)
Cc1cc(C)nc(N2CCCC(C(=O)Nc3nc4ccc(S(C)(=O)=O)cc4s3)C2)n1 (configuration not stated)	bIAP act 5.3
CC1(C)SC2c3ccccc3C(=O)N2[C@@H]1C(=O)O (some centres not stated)	none (no result: bIAP inhibitor, bIAP act)
CSc1nsc(SC)c1NC(=O)OCc1ccccc1	none
O=C(NC1CCCC1)C(c1ccccc1F)N(C(=O)c1csnn1)c1ccccc1 (configuration not stated)	none (no result: bIAP inhibitor, bIAP act)
Cc1ccc(C)c(OCCC(=O)N2CCN(S(=O)(=O)c3ccc([N+](=O)[O-])cc3)CC2)c1	none (no result: bIAP inhibitor, bIAP act)
C[C@@H]1CN([C@@H](C)CO)C(=O)Cc2cc(NS(=O)(=O)c3ccccc3)ccc2O[C@H]1CN(C)S(C)(=O)=O	none (no result: bIAP inhibitor, bIAP act)
COc1ccc(-n2cc(CNCc3cccnc3)c(-c3cccc(F)c3)n2)cc1	none
Cc1c(Cl)cccc1NC(=O)CCC(=O)N/N=C/c1ccc[nH]1	mIAP block 51
COc1ccc2oc(C(=O)OCC(=O)N(Cc3ccccc3)C(C)(C)C)c(C)c2c1	none (no result: bIAP inhibitor, bIAP act)
CCN(CC(=O)NC1CC1)S(=O)(=O)c1ccc(OC)cc1	none (no result: bIAP inhibitor, bIAP act)
COc1cccc(NC(=O)Nc2cc(NC(=O)Nc3cccc(OC)c3)c(C)nc2C)c1	mIAP act 2.03
Fc1c(F)c(F)c(N/N=C/c2c[nH]c3ccccc23)c(F)c1F	bIAP act 2.7
O=C(Nc1ccc(Br)cc1)Nc1ccccc1Cl	mIAP act 2 (no result: bIAP inhibitor, bIAP act)
COc1cc(C(=O)N2CCN(C(=O)CC(C)C)CC2)cc(OC)c1OC	mIAP block 40
COc1ccc(/C=C\C(=O)O[C@@H]2C(O)C(O[C@@H]3OC(C)[C@H](O[C@@H]4OCC(O[C@H]5O[C@H](CO)[C@@H](O)C(O)C5O)C(O)C4O)C(O)C3O)[C@H](OC(=O)[C@]34CCC(C)(C)C[C@@H]3C3=CCC5[C@@]6(C)CC(O)C(O[C@@H]7OC(CO)C(O)[C@H](O)[C@H]7O)[C@@](C)(C(=O)O)C6CC[C@@]5(C)[C@]3(CO)CC4)O[C@H]2C)cc1 (some centres not stated)	none (no result: bIAP inhibitor, bIAP act)
NS(=O)(=O)c1ccc(-c2ccc(C=O)o2)cc1	none
O=C(Nc1n[nH]c(C2CCCCC2)n1)C1CCCCC1	mIAP act 2.33, bIAP act 8.1
Cc1ccc(NP(=O)(Nc2ccc(C)cc2)Nc2ccc(C)cc2)cc1	mIAP act 2.46
N#C/C(=C/c1ccc(-c2ccc(S(N)(=O)=O)cc2)o1)c1nc2ccccc2s1	mIAP block 57.1
CCN1C(=O)/C(=C2\C=Cc3ccccc3N2CC)SC1=S	mIAP block 41.2
Cc1cc2cc(CNC(=S)NCc3ccccc3)ccc2n1C	mIAP act 2.29
CSc1nsc(SC)c1NC(=O)OCCc1ccccn1	mIAP block 41.2
CCOC(=O)c1c(C)n(-c2ccc(C)cc2)c2ccc(OCC(O)CNCCCO)cc12 (configuration not stated)	bIAP act 2
Cc1cc(NS(=O)(=O)c2ccc(NC(=O)CCCOc3cccc(C)c3C)cc2)no1	none (no result: bIAP inhibitor, bIAP act)
O=C(Nc1ccccc1)NC1(C(=O)N2CCN(C(=O)c3ccco3)CC2)CCCCC1	bIAP act 6.3
O=C(/C=C/c1ccc(S(=O)(=O)N2CCOCC2)cc1)NC(CO)C(O)c1ccc([N+](=O)[O-])cc1 (configuration not stated)	none (no result: bIAP inhibitor, bIAP act)
CN(CC(=O)Nc1ccccc1Sc1ccccc1)Cc1nc2ccccc2c(=O)[nH]1	none
COc1cccc(NC(=O)Nc2ccc3c(c2)N(C)C(=O)CS3)c1	mIAP act 2.71
N#Cc1ccc(NC(=O)Nc2ccc(Oc3ccc(NC(=O)Nc4ccc(C#N)cc4)cc3)cc2)cc1	mIAP act 2.44 (no result: bIAP inhibitor, bIAP act)
C=C(C)c1cccc(C(C)(C)NC(=O)NCCCN2CCCC2=O)c1	none
CCc1ccc(-c2nc(CN3CCC(C(=O)NCc4ccccc4OC)CC3)c(C)o2)cc1	bIAP act 2.6
COc1cc(/C=C(\C#N)C(=O)N2CCOCC2)cc(Br)c1O	none
O=C(CCNS(=O)(=O)c1ccc(Br)cc1)NCc1ccc(Cl)cc1	none (no result: bIAP inhibitor, bIAP act)
CC(C)(Oc1ccc(-c2ccco2)cc1)C(=O)O	none
O=C(NCC1CCCO1)c1cccc(NS(=O)(=O)c2ccccc2)c1 (configuration not stated)	none (no result: bIAP inhibitor, bIAP act)
O=C(Nc1cccc(F)c1)c1ccc(-c2ccccc2C(F)(F)F)o1	none (no result: hIAP block, mIAP act, hIAP act, mIAP block)
Cc1ccc(C)c(NC(=O)CCC(=O)N/N=C/c2ccc[nH]2)c1	none
S=C(NCCN(C1CCCCC1)C1CCCC1)Nc1cccc(Cl)c1	mIAP act 2.02 (no result: bIAP inhibitor, bIAP act)
COc1ccc(CCNC(=O)c2cc(-c3ccccc3O)n[nH]2)cc1OC	bIAP act 2
C[C@@H](C(=O)Nc1ccc2ccccc2c1)[C@@H]1C[C@@]1(C)[C@@H](NC(=O)c1ccccc1)c1ccccc1	mIAP act 2.32
N#Cc1nnn(-c2ccc(Cl)cc2)c1N	none
S=C(NCc1ccccc1)Nc1ccc(Oc2ccccc2)cc1	mIAP act 3.77 (no result: bIAP inhibitor, bIAP act)
O=C(Nc1ccccc1)Nc1nc(-c2ccc(F)c(F)c2)cs1	mIAP act 2.5 (no result: bIAP inhibitor, bIAP act)
COc1cc(NC(=O)C2CCN(S(=O)(=O)c3ccc(Cl)cc3)CC2)ccc1-n1cnnn1	mIAP act 2.3
CCC(C)c1ccc(C(C)NC(=S)NCc2ccc(F)cc2)cc1 (configuration not stated)	mIAP act 2.57 (no result: bIAP inhibitor, bIAP act)
Cc1ccc(C)c(NC(=O)CN2C(=O)CC(C)S(=O)(=O)c3ccccc32)c1 (configuration not stated)	none (no result: bIAP inhibitor, bIAP act)
C#CCOCCOCCOCCNc1nc(N2CCN(C(=O)CCCCCCCCCCNC(=O)[C@H](CO)n3cc(CCCSC)nn3)CC2)nc(N2CCN(C(=O)CCCCCCCCCCNC(=O)[C@H](CO)n3cc(CCCSC)nn3)CC2)n1	none (no result: bIAP inhibitor, bIAP act)
CCOC(=O)C1Nc2ccc(OC(F)(F)F)cc2C2C=CCC12 (configuration not stated)	none (no result: bIAP inhibitor, bIAP act)
C=CCC(=O)NC1CCCc2c1cnn2-c1cc(F)cc(F)c1 (configuration not stated)	none (no result: bIAP inhibitor, bIAP act)
Cc1cccc(C(=O)NCC(=O)N2CCCCCCC2)c1	none (no result: bIAP inhibitor, bIAP act)
